Key:
[1] = test system: HeLa; experiment: Cytotoxicity against human HeLa cells assessed as reduction in cell viability at 1 uM after 48 hrs by Alamar blue staining based fluorescence assay relative to control; format: functional
Outline: (§1)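 HeLa cells seeded at 1×10^5 cells/ml in MEM with 10% FBS, 1% NEAA, 2 mM glutamine and 1% antibiotic-antimycotic, grown 24 h at 37°C under 5% CO2. Compounds then added for 48 h at concentrations up to 1.6 mM. Alamar blue applied for 3 h, plates cooled to room temperature, fluorescence read at ex 544, em 590 nm. Readings normalized to DMSO-only controls set at 100%. IC50 taken from concentration-response curve fits, mean ± SEM, n=3-4.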

[2] = test system: HeLa; experiment: Cytotoxicity against human HeLa cells assessed as reduction in cell viability after 48 hrs by Alamar blue staining based fluorescence assay; format: functional
Outline: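 HeLa cells seeded at 1×10^5 cells/ml in MEM with 10% FBS, 1% NEAA, 2 mM glutamine and 1% antibiotic-antimycotic, grown 24 h at 37°C under 5% CO2. Compounds then added for 48 h at concentrations up to 1.6 mM. Readings normalized to DMSO-only controls set at 100%.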

[3] = test system: HeLa; experiment: Cytotoxicity against human HeLa cells assessed as reduction in cell viability at 5 uM after 48 hrs by Alamar blue staining based fluorescence assay relative to control; format: functional; outline: as §1
[4] = test system: HeLa; experiment: Cytotoxicity against human HeLa cells assessed as reduction in cell viability at 2.5 uM after 48 hrs by Alamar blue staining based fluorescence assay relative to control; format: functional; outline: as §1
[5] = test system: HeLa; experiment: Induction of morphological changes in human HeLa cells assessed as loss of cells by microscopic method; format: functional, cell-based
Outline: (§2)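 HeLa cells seeded at 1×10^5 cells/ml and grown for 24 h at 37°C under 5% CO2, then exposed to compounds for 48 h. Cell loss and rounding of the remaining cells were judged against DMSO-treated controls by inverted phase microscopy at ×10 magnification, with camera images taken after treatment.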

[6] = test system: HeLa; experiment: Induction of morphological changes in human HeLa cells assessed as cell rounding by microscopic method; format: functional, cell-based; outline: as §2

SMILES	Activity [1]	IC50 [2]	Activity [3]	Activity [4]	Activity [2]	Activity [5]	Activity [6]
COc1cccc2c1C(=O)c1c(O)c3c(c(O)c1C2=O)C[C@@](O)(C(=O)CO)C[C@@H]3O[C@H]1C[C@H](N)[C@H](O)[C@H](C)O1 [DOXORUBICIN]	106.5%	2.3 µM	40%	50.8%			
COC(=O)c1cc(O)c(O)c(O)c1 [GALLIC ACID METHYL ESTER]		267 µM			Dose-dependent effect		
C=C1C(=O)O[C@@H]2/C=C(/C)[C@H](O)C/C=C(\C)[C@@H](O)[C@H](OC(=O)/C(C)=C\C)[C@@H]12		36.2 µM			Dose-dependent effect	Dose-dependent effect	Dose-dependent effect
COC(=O)c1cc(OC)c(CCc2c(OC)cc(C(=O)OC)cc2OC)c(OC)c1		46.5 µM			Dose-dependent effect		

— ChEMBL document CHEMBL4011600, “Identification of compounds with cytotoxic activity from the leaf of the Nigerian medicinal plant, Anacardium occidentale L. (Anacardiaceae)” (Bioorg Med Chem, 2017)
